Measurements published in ChEMBL document CHEMBL3272182 (J Med Chem, 1976).
Positions of bridges follow the written chain, without caps; N, C: chain ends. Non-standard residues stand in square brackets, D forms with d. Residues, ends and D or L forms follow the SMILES beside them. Mpa = O=C(O)CCS

Experiments:
[1] = molecular target: T1, Oxytocin receptor (Rattus norvegicus) (UniProt P70536); assay: Activity at oxytocin receptor in rat uterus in presence of Mg2+; type: tissue-based
T1 sequence (whole entry): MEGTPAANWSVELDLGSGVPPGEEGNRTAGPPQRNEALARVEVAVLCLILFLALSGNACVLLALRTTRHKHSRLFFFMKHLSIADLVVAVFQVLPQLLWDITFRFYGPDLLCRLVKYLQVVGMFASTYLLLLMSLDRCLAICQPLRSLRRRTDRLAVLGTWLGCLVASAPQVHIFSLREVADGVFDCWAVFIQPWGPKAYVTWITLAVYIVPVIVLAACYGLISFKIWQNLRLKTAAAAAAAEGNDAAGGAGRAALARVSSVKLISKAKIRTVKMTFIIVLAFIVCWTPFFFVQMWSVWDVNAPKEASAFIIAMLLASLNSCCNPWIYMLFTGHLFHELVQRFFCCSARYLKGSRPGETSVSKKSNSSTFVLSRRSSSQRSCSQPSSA

Rattus norvegicus [2] = organism: Rattus norvegicus; assay: Antidiuretic activity in rat; type: functional, Urine
Rattus norvegicus [3] = organism: Rattus norvegicus; assay: Ratio of antidiuretic activity in rat to vasopressor activity in rat; design: species or system Urine
Summary of the method: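 Antidiuretic and vasopressor potencies were each expressed in units/mg from rat assays. The A/P value is the antidiuretic potency divided by the vasopressor potency.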

Rattus norvegicus [4] = organism: Rattus norvegicus; assay: Vasopressor activity in rat; type: organism-based; details: in vivo
[5] = Retardation factor of the compound by silica gel thin-layer chromatography
[6] = molecular target: T1, Oxytocin receptor (Rattus norvegicus); assay: Activity at oxytocin receptor in rat uterus; type: tissue-based

| SMILES | Activity [1] [U/mg] | Activity (Rattus norvegicus [2]) [U/mg] | Ratio (Rattus norvegicus [3]) | Activity (Rattus norvegicus [4]) [U/mg] | Rf [5] | Activity [6] [U/mg] |
| --- | --- | --- | --- | --- | --- | --- |
| N=C(N)NCCC[C@H](NC(=O)[C@@H]1CCCN1C(=O)[C@@H]1CSSC[C@H](N)C(=O)N[C@@H](Cc2ccc(O)cc2)C(=O)N[C@@H](Cc2ccccc2)C(=O)N[C@@H](CCC(N)=O)C(=O)N[C@@H](CC(N)=O)C(=O)N1)C(=O)NCC(N)=O [VASOPRESSIN] | 25.5 | 323 | 1 |  |  |  |
| C[C@@H](O)[C@@H]1NC(=O)[C@H](Cc2ccccc2)NC(=O)[C@H](Cc2ccc(O)cc2)NC(=O)CCSSC[C@@H](C(=O)N2CCC[C@H]2C(=O)N[C@@H](CCCN=C(N)N)C(=O)NCC(N)=O)NC(=O)[C@H](CC(N)=O)NC1=O |  | 758 |  | 30 |  |  |
| N=C(N)NCCC[C@@H](NC(=O)[C@@H]1CCCN1C(=O)[C@@H]1CSSCCC(=O)N[C@@H](Cc2ccc(O)cc2)C(=O)N[C@@H](Cc2ccccc2)C(=O)N[C@@H](CCC(N)=O)C(=O)N[C@@H](CC(N)=O)C(=O)N1)C(=O)NCC(N)=O (stereo in doubt; 6) | 2.9 |  |  |  |  |  |
| NC(=O)CC[C@@H]1NC(=O)[C@H](Cc2ccccc2)NC(=O)[C@H](Cc2ccc(O)cc2)NC(=O)CCSSC[C@@H](C(=O)N2CCC[C@H]2C(=O)N[C@H](CCCN=C(N)N)C(=O)NCC(N)=O)NC(=O)[C@H](CC(N)=O)NC1=O (stereo in doubt; 4) [DESMOPRESSIN] |  | 1390 | 4 | 346 | 0.18 |  |
| NC(=O)CC[C@@H]1NC(=O)[C@H](Cc2ccccc2)NC(=O)[C@H](Cc2ccc(O)cc2)NC(=O)CCSSC[C@@H](C(=O)N2CCC[C@H]2C(=O)N[C@H](CCCN=C(N)N)C(=O)NCC(N)=O)NC(=O)[C@H](CC(N)=O)NC1=O (stereo in doubt; 6) [DESMOPRESSIN] |  | 870 | 80 | 0.39 | 0.21 |  |
| C[C@@H](O)[C@@H]1NC(=O)[C@H](Cc2ccccc2)NC(=O)[C@H](Cc2ccc(O)cc2)NC(=O)CCSSC[C@@H](C(=O)N2CCC[C@H]2C(=O)N[C@H](CCCNC(=N)N)C(=O)NCC(N)=O)NC(=O)[C@H](CC(N)=O)NC1=O |  | 793 |  | < 0.02 | 0.24 |  |
| NC(=O)CC[C@@H]1NC(=O)[C@H](Cc2ccccc2)NC(=O)[C@H](Cc2ccc(O)cc2)NC(=O)[C@@H](N)CSSC[C@@H](C(=O)N2CCC[C@H]2C(=O)N[C@H](CCCN=C(N)N)C(=O)NCC(N)=O)NC(=O)[C@H](CC(N)=O)NC1=O | 1.02 | 114 | 30 | 1.1 | 0.1 | 0.4 |
| N=C(N)NCCC[C@@H](NC(=O)[C@@H]1CCCN1C(=O)[C@@H]1CSSCCC(=O)N[C@@H](Cc2ccc(O)cc2)C(=O)N[C@@H](Cc2ccccc2)C(=O)N[C@@H](CCC(N)=O)C(=O)N[C@@H](CC(N)=O)C(=O)N1)C(=O)NCC(N)=O (stereo in doubt; 4) | 66 |  |  |  |  | 47 |
| CC(C)[C@@H]1NC(=O)[C@H](Cc2ccccc2)NC(=O)[C@H](Cc2ccc(O)cc2)NC(=O)CCSSC[C@@H](C(=O)N2CCC[C@H]2C(=O)N[C@H](CCCNC(=N)N)C(=O)NCC(N)=O)NC(=O)[C@H](CC(N)=O)NC1=O ([Mpa]YFVNCP[dR]G-NH2; disulfide 1-6) |  | 1230 |  | < 0.01 |  |  |
